Values without a mark were called inactive.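 Rule for the calls, unless noted: active = viability at or below 10% of carrier control in both of two separate runs; inconclusive = viability at or below 10% in only one of the two runs; inactive = the rest.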
Assay: SK-BR-3 cell growth inhibitors, pilot screen, 24 h, human (AID 572);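 note: compound exposure lasted between 18 and 24 h rather than exactly 24 h; 100% = carrier-treated control wells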
Conditions: SK-BR-3 viability, CellTiter-Glo luminescence, at 10 µM, active compounds read low

Row | Compound | viability [%]
1 | CCOc1ccc(OCc2ccc(C(=O)Nc3cccc(C)n3)o2)cc1 | 101
2 | CCOC(=O)N1CCC(NC(=O)CSCc2nc(-c3cccc(OC)c3)oc2C)CC1 | 94.5
3 | Cn1c(=O)cc(OCC(=O)N2CCN(c3cccc(C(F)(F)F)c3)CC2)c2ccccc21 | 89
4 | CCCCOc1ccc(CSc2n[nH]c(C)n2)cc1 | 83.5
5 | CS(=O)(=O)N(CC(=O)NCc1ccccn1)c1ccc2c(c1)OCCO2 | 104
6 | CCOC(=O)CSc1nnc([C@H](C)NC(=O)OC(C)(C)C)o1 | 104
7 | CCSc1nnc2c(n1)OC=Nc1ccc(Br)cc1-2 | 92.5
8 | COc1ccccc1Nc1nc2ccccc2[nH]1 | 92
9 | Cc1oc(-c2ccccc2Cl)nc1CSCC(=O)N1CCCC1 | 72
10 | CNC(=O)Nc1cccc(C(F)(F)F)c1 | 105
11 | CCOC(=O)N1CCN(c2c(NCCN(C)Cc3ccccc3)c(=O)c2=O)CC1 | 98
12 | CCOc1ncccc1C(=O)OCC(=O)N1CC(=O)Nc2ccccc21 | 87
13 | Cn1c(=O)c2c(-c3ccccc3)n(CCCN3CCOCC3)cc2n(C)c1=O | 77.5
14 | COc1cccc(NC(=O)N2CCN(c3cccc(C)c3C)CC2)c1 | 102
15 | CCCCC(=O)NCCNc1nc2c(c(=O)n(C)c(=O)n2C)n1Cc1ccccc1 | 116
16 | COc1ccc(S(=O)(=O)Nc2ccc(S(=O)(=O)N3CCCCC3)cc2)cc1OC | 92
17 | COc1ccc(CN2CC(C(=O)NCc3ccccn3)CC2=O)cc1 (stereo not given) | 92.5
18 | CC(C)(C)NC(=O)Cn1nnc(-c2cccs2)n1 | 94
19 | COCCn1nnnc1CN(Cc1cccnc1)Cc1cc2cc(OC)ccc2[nH]c1=O | 91
20 | CC(C)=CC/C=C1\CCC(C(=O)O)C(C(=O)O)C1 (stereo not given) | 114

Row | Compound | viability [%]
21 | CCOC(=O)C1=C(C)NC(SC(C)=O)=NC1c1ccc(OC(C)=O)c(OC)c1 (stereo not given) | 106
22 | O=C(Nc1cccc(F)c1)c1cccc(S(=O)(=O)N2CCOCC2)c1 | 107
23 | CCCn1c(SCC(=O)N2CCCc3ccccc32)nnc1-c1ccccn1 | 84.5
24 | Cc1ccccc1N(C)S(=O)(=O)c1ccc2[nH]cc(C(=O)NCC3CCCO3)c(=O)c2c1 (stereo not given) | 83
25 | Cc1cccc(C(OC(=O)c2ccco2)C(=O)NCc2ccccc2)n1 (stereo not given) | 102
26 | Nn1c(SCC(=O)Nc2ccc(F)cc2)nnc1-c1cccnc1 | 90.5
27 | CCOC(=O)c1c(NC(=O)c2nn(CC)cc2Br)c(C#N)cn1-c1ccccc1 | 78
28 | CCCCOC(=O)CN1C(=O)c2ccc(C(=O)OCCCC)cc2C1=O | 87
29 | O=C(COc1ccc(Cl)cc1)Nc1nc(-c2cccs2)cs1 | 96
30 | O=C(CSc1ncn[nH]1)c1ccco1 | 120
31 | CC(=O)Nc1c(O)nc(SCC(=O)Nc2nnc(CC(C)C)s2)[nH]c1=O | 86.5
32 | COC(=O)C(C)NC(=O)C12CC3CC(CC(C3)C1)C2 (stereo not given) | 92
33 | CCOc1cc(C2C(C#N)=C(N)OC(C)=C2C(C)=O)cc(Br)c1O (stereo not given) | 114
34 | COC(=O)c1cc(Br)c(=O)n(Cc2cccnc2)c1 | 108
35 | COc1cc(NS(=O)(=O)c2ccc(Br)s2)cc(OC)c1 | 87
36 | Cc1ccccc1N(CC(=O)NCC1CCCO1)C(=O)C1(C)CC(=O)N=C2C=CC=CN21 (stereo not given) | 96
37 | CSc1ccc(S(=O)(=O)Nc2cccc(F)c2)cc1 | 96
38 | CCC(C)(C)n1nnnc1C(c1ccncc1)N1CCN(c2cccc(OC)c2)CC1 (stereo not given) | 77.5
39 | CCn1c(=O)c(C(=O)Nc2cccnc2)c(O)c2ccccc21 | 103
40 | CCOCCCNC(=O)CCNS(=O)(=O)c1ccc(C)cc1 | 102

Assay: HUVEC growth inhibition – cell-based, human, primary screen (AID 575;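 active = viability at or below 30% in both replicate assays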;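 note: 100% = median of untreated cell wells with 0.1% DMSO on each plate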)
Conditions: HUVEC proliferation, CellTiter-Glo luminescence, 72 h; at 10 µM; active compounds read low
Outline: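 Material: primary human umbilical vein endothelial cells / Schedule: 72 h exposure, 37 °C, 5% CO2, 30 min RT equilibration / Signal: ATP-based CellTiter-Glo luminescent read / Read-out basis: percent of median DMSO-control luminescence / Control set: 32 DMSO-only cell-control wells (high), 32 MePR drug-control wells (low) per plate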

Row | Compound | viability [%]
41 | CCOc1ccc(OCc2ccc(C(=O)Nc3cccc(C)n3)o2)cc1 | 84.1
42 | CCOC(=O)N1CCC(NC(=O)CSCc2nc(-c3cccc(OC)c3)oc2C)CC1 | 97.7
43 | Cn1c(=O)cc(OCC(=O)N2CCN(c3cccc(C(F)(F)F)c3)CC2)c2ccccc21 | 90.7
44 | CCCCOc1ccc(CSc2n[nH]c(C)n2)cc1 | 103
45 | CS(=O)(=O)N(CC(=O)NCc1ccccn1)c1ccc2c(c1)OCCO2 | 96.8
46 | CCOC(=O)CSc1nnc([C@H](C)NC(=O)OC(C)(C)C)o1 | 107
47 | CCSc1nnc2c(n1)OC=Nc1ccc(Br)cc1-2 | 79.3
48 | COc1ccccc1Nc1nc2ccccc2[nH]1 | 86.3
49 | Cc1oc(-c2ccccc2Cl)nc1CSCC(=O)N1CCCC1 | 79.4
50 | CNC(=O)Nc1cccc(C(F)(F)F)c1 | 93
51 | CCOC(=O)N1CCN(c2c(NCCN(C)Cc3ccccc3)c(=O)c2=O)CC1 | 84.3
52 | CCOc1ncccc1C(=O)OCC(=O)N1CC(=O)Nc2ccccc21 | 100
53 | Cn1c(=O)c2c(-c3ccccc3)n(CCCN3CCOCC3)cc2n(C)c1=O | 69.7
54 | COc1cccc(NC(=O)N2CCN(c3cccc(C)c3C)CC2)c1 | 68.5
55 | CCCCC(=O)NCCNc1nc2c(c(=O)n(C)c(=O)n2C)n1Cc1ccccc1 | 99.3
56 | COc1ccc(S(=O)(=O)Nc2ccc(S(=O)(=O)N3CCCCC3)cc2)cc1OC | 95.8
57 | COc1ccc(CN2CC(C(=O)NCc3ccccn3)CC2=O)cc1 (stereo not given) | 101
58 | CC(C)(C)NC(=O)Cn1nnc(-c2cccs2)n1 | 101
59 | COCCn1nnnc1CN(Cc1cccnc1)Cc1cc2cc(OC)ccc2[nH]c1=O | 98.6
60 | CC(C)=CC/C=C1\CCC(C(=O)O)C(C(=O)O)C1 (stereo not given) | 91.6

Row | Compound | viability [%]
61 | CCOC(=O)C1=C(C)NC(SC(C)=O)=NC1c1ccc(OC(C)=O)c(OC)c1 (stereo not given) | 82.9
62 | O=C(Nc1cccc(F)c1)c1cccc(S(=O)(=O)N2CCOCC2)c1 | 92.8
63 | CCCn1c(SCC(=O)N2CCCc3ccccc32)nnc1-c1ccccn1 | 103
64 | Cc1ccccc1N(C)S(=O)(=O)c1ccc2[nH]cc(C(=O)NCC3CCCO3)c(=O)c2c1 (stereo not given) | 90.1
65 | Cc1cccc(C(OC(=O)c2ccco2)C(=O)NCc2ccccc2)n1 (stereo not given) | 86.6
66 | Nn1c(SCC(=O)Nc2ccc(F)cc2)nnc1-c1cccnc1 | 95.1
67 | CCOC(=O)c1c(NC(=O)c2nn(CC)cc2Br)c(C#N)cn1-c1ccccc1 | 62.5
68 | CCCCOC(=O)CN1C(=O)c2ccc(C(=O)OCCCC)cc2C1=O | 92.3
69 | O=C(COc1ccc(Cl)cc1)Nc1nc(-c2cccs2)cs1 | 79.9
70 | O=C(CSc1ncn[nH]1)c1ccco1 | 95.9
71 | CC(=O)Nc1c(O)nc(SCC(=O)Nc2nnc(CC(C)C)s2)[nH]c1=O | 98.2
72 | COC(=O)C(C)NC(=O)C12CC3CC(CC(C3)C1)C2 (stereo not given) | 107
73 | CCOc1cc(C2C(C#N)=C(N)OC(C)=C2C(C)=O)cc(Br)c1O (stereo not given) | 120
74 | COC(=O)c1cc(Br)c(=O)n(Cc2cccnc2)c1 | 95.9
75 | COc1cc(NS(=O)(=O)c2ccc(Br)s2)cc(OC)c1 | 89.6
76 | Cc1ccccc1N(CC(=O)NCC1CCCO1)C(=O)C1(C)CC(=O)N=C2C=CC=CN21 (stereo not given) | 104
77 | CSc1ccc(S(=O)(=O)Nc2cccc(F)c2)cc1 | 97.7
78 | CCC(C)(C)n1nnnc1C(c1ccncc1)N1CCN(c2cccc(OC)c2)CC1 (stereo not given) | 91.9
79 | CCn1c(=O)c(C(=O)Nc2cccnc2)c(O)c2ccccc21 | 113
80 | CCOCCCNC(=O)CCNS(=O)(=O)c1ccc(C)cc1 | 89.9

Reference: PubChem BioAssay
